Test results: ChEMBL document CHEMBL1132373, “Synthesis, opioid receptor binding, and biological activities of naltrexone-derived pyrido- and pyrimidomorphinans” (J Med Chem, 1999)

How the values were obtained:
[1] = target: Mu-type opioid receptor (Cavia porcellus) (UniProt P97266); experiment: Antagonist potency against mu opioid receptor in guinea pig ileum (GPI) using […]; type: functional, tissue-based
Procedure, shortened: (§1)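 Longitudinal muscle-myenteric plexus strips from male Hartley guinea pigs (250-500 g), 37 °C oxygenated Krebs, 1 g tension, 0.1 Hz, 0.4 ms pulses. Preincubated 30 min with 1 µM compound, washed 30 min, cumulative PL-017 curve repeated. Ke = [antagonist]/(IC50 ratio - 1); IC50 from 2-4 tissues.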

Cavia porcellus [2] = species on record: Cavia porcellus; experiment: Selectivity ratio of binding affinity towards mu of […] preparations; type: tissue-based
Mu-type opioid receptor = Mu-type opioid receptor (Rattus norvegicus, UniProt P33535); experiment: Binding affinity for Opioid receptor mu 1 was determined by inhibition of binding of [3H]DAMGO (1.4-3 nM) to rat brain membranes; type: cell membranes, Membrane
Sequence of Mu-type opioid receptor (P33535 whole entry): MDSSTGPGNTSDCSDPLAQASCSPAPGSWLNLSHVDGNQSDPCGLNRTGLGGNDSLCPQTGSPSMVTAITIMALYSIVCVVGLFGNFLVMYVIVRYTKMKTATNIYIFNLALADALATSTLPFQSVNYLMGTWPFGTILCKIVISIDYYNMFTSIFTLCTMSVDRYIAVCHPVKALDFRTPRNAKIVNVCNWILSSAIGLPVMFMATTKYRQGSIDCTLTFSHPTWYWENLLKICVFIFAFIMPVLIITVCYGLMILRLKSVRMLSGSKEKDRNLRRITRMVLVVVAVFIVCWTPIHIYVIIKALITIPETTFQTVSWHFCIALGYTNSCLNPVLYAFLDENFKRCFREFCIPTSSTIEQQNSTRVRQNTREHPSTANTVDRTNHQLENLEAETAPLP
Procedure, shortened: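 Rat brain membranes prepared daily, washed twice at 30000g. Labelled with [3H]DAMGO (1-3 nM), 2 h at 25 °C in 50 mM Tris-HCl pH 7.4 plus protease inhibitor cocktail. Nonspecific binding with 20 µM levallorphan. Test drug at 8-10 concentrations, run twice; Ki from IC50 via Ki = IC50/(1+[L]/Kd).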

[3] = target: Delta-type opioid receptor (Mus musculus) (UniProt P32300); experiment: Antagonist potency against delta opioid receptor in mouse vas deferens (MVD) using DPDPE; type: functional, tissue-based
Sequence of Delta-type opioid receptor (Mus musculus) (P32300 whole entry): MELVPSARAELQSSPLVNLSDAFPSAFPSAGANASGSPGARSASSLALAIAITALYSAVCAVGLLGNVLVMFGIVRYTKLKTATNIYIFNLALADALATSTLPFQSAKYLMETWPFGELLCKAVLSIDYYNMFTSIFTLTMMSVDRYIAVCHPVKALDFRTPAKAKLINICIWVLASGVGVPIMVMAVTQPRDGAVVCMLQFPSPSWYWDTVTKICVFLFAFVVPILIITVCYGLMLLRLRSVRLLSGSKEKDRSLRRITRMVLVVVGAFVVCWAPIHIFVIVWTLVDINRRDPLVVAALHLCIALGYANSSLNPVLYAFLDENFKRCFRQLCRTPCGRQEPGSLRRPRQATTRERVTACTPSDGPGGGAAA
Procedure, shortened: (§2)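 Vas deferens from male ICR mice (25-40 g) in 37 °C oxygenated magnesium-free Krebs, 0.5 g tension, field-stimulated 0.1 Hz, 2-ms pulses. Compound 1 µM for 30 min, washout 30 min, cumulative DPDPE curve repeated. Ke = [antagonist]/(IC50 ratio - 1); IC50 from 2-4 tissues, n ≥ 3, nonlinear least squares.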

[4] = target: Delta-type opioid receptor (Rattus norvegicus, UniProt P33533); experiment: Binding affinity for Opioid receptor delta 1 was determined by inhibition of binding of [3H]DADLE (1.3-2.0 nM) to rat brain membranes; type: cell membranes, Membrane
Sequence of Delta-type opioid receptor (Rattus norvegicus, UniProt P33533) (P33533 whole entry): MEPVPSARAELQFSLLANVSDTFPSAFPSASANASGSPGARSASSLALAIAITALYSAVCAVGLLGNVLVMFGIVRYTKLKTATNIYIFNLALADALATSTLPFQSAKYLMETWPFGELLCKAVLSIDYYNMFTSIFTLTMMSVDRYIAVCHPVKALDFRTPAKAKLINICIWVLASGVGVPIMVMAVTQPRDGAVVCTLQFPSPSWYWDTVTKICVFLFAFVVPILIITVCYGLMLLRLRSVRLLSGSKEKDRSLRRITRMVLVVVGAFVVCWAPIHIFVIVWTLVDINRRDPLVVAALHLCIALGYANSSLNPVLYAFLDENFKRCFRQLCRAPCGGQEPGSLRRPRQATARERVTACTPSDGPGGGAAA
Procedure, shortened: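 Rat brain membranes prepared daily (homogenised in ice-cold 10 mM Tris-HCl pH 7.0, centrifuged twice at 30000g). [3H]DADLE (2 nM) incubated 2 h at 25 °C in 50 mM Tris-HCl pH 7.4 with 100 mM choline chloride, 3 mM MnCl2, 100 nM DAMGO blocking mu sites, protease inhibitors. Nonspecific: 20 µM levallorphan. 8-10 drug concentrations, duplicate; Ki = IC50/(1+[L]/Kd).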

[5] = target: Kappa-type opioid receptor (Cavia porcellus, UniProt P41144); experiment: Binding affinity for Opioid receptor kappa 1 was determined by inhibition of binding of [3H]U-69593 (1.2-2.2 nM) to guinea pig brain membranes; set-up: species or system Membrane
Sequence of Kappa-type opioid receptor (P41144 whole entry): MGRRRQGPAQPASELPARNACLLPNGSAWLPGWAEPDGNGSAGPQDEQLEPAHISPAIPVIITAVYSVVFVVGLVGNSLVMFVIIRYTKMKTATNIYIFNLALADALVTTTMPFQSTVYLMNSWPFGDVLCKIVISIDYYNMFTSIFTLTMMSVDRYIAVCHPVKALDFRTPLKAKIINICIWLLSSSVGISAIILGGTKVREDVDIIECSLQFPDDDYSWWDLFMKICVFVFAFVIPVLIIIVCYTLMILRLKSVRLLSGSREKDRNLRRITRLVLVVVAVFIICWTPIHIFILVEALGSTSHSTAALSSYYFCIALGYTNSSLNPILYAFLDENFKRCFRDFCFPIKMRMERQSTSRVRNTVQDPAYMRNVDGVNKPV
Procedure, shortened: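 Guinea pig brain membranes prepared daily, washed twice at 30000g. [3H]U69,593 (2 nM) incubated 2 h at 25 °C in 50 mM Tris-HCl pH 7.4 with 1 µg/mL captopril and protease inhibitors. Nonspecific binding with 1 µM U69,593. 8-10 drug concentrations, twice; Ki = IC50/(1+[L]/Kd).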

[6] = target: Mu-type opioid receptor (Cavia porcellus) (UniProt P97266); experiment: Opioid antagonist potency against […] mu-opioid receptor from guinea pig ileum(GPI).; type: functional, tissue-based; procedure, shortened: as §1
[7] = target: Delta-type opioid receptor (Mus musculus) (UniProt P32300); experiment: (§3) Antagonist potency measured as Ke = [antagonist]/(IC50 ratio-1) against delta opioid receptor from mouse vas deferens (MVD) using DPDPE; type: functional; procedure, shortened: as §2
Cavia porcellus [8] = species on record: Cavia porcellus; experiment: Selectivity ratio of binding affinity towards kappa of guinea pig brain membrane to delta receptors of rat brain membranes; type: cell membranes
[9] = target: Opioid receptors; mu & delta (Rattus norvegicus) (UniProt P33533+P33535); experiment: Selectivity ratio of binding affinity towards mu to delta receptors of rat brain membranes; type: cell membranes; conditions: Membrane
Sequence of Opioid receptors; mu & delta (Rattus norvegicus) (P33533 whole entry, looked up): as the sequence (P33533 whole entry) above
Sequence of Opioid receptors; mu & delta (Rattus norvegicus) (P33535 whole entry, looked up): as the sequence (P33535 whole entry) above

Cavia porcellus [10] = species on record: Cavia porcellus; experiment: Inhibition of contraction (agonistic activity) of guinea pig ileum(GPI) at 1 uM concentration.; type: functional
Procedure, shortened: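 Guinea pig ileum longitudinal muscle strips, 37 °C oxygenated Krebs, 1 g tension, 0.1 Hz, 0.4 ms pulses, supramaximal voltage.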

Mus musculus = species on record: Mus musculus; experiment: Inhibition of contraction (agonistic activity) of mouse vas deferens (MVD) at 1 uM concentration.; type: functional
[11] = target: Delta-type opioid receptor (Mus musculus, UniProt P32300); experiment: as §3; type: functional; procedure, shortened: as §2
Sequence of Delta-type opioid receptor (Mus musculus, UniProt P32300) (P32300 whole entry): as the sequence (P32300 whole entry) above

[12] = target: Delta-type opioid receptor (Mus musculus) (UniProt P32300)

Sequence of Mu-type opioid receptor (Cavia porcellus) (P97266 whole entry): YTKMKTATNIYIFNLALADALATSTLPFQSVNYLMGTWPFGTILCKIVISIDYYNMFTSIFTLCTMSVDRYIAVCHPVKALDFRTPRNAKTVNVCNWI

`Oc1ccc2c3c1O[C@H]1c4ncncc4C[C@@]4(O)[C@@H](C2)N(CC2CC2)CC[C@]314` showed an IC50 ratio [1] of 7.52, a Selectivity ratio (Cavia porcellus [2]) of 2 and a Ki (Mu-type opioid receptor) of 4.15 nM. It also gave an IC50 ratio [3] of 14.4, a Ki [4] of 3.5 nM and a Ki [5] of 6.24 nM. It also gave a Ke [6] of 150 nM, a Ke [7] of 75 nM and a Selectivity ratio (Cavia porcellus [8]) of 1.8. It also gave a Selectivity ratio [9] of 1.2.
Compound `Cc1cc(-c2ccccc2)c2c(n1)C1Oc3c(O)ccc4c3[C@@]13CCN(CC1CC1)[C@H](C4)[C@]3(O)C2` (some centres undefined) has a Ki (Mu-type opioid receptor) of 154 nM, an IC50 (Cavia porcellus [10]; Cavia porcellus, Ileum) of 5.4 nM and a Ki [4] of 125 nM. For the same compound, the Ki [5] was 677 nM, the IC50 (Mus musculus; Mus musculus) was 1.2 nM and the Selectivity ratio (Cavia porcellus [8]) was 5.4. For the same compound, the Selectivity ratio [9] was 1.2.
With `Cc1ncc2c(n1)[C@@H]1Oc3c(O)ccc4c3[C@@]13CCN(CC1CC1)[C@H](C4)[C@]3(O)C2` the Ki (Mu-type opioid receptor) was 6 nM, the IC50 ratio [3] was 7.6 and the Ki [4] was 22.7 nM. For the same compound, the Ki [5] was 25 nM, the Ke [7] was 150 nM and the IC50 (Mus musculus; Mus musculus) was 3 nM. For the same compound, the Selectivity ratio (Cavia porcellus [8]) was 1.1 and the Selectivity ratio [9] was 0.3.
In the case of `Oc1ccc2c3c1O[C@H]1c4[nH]c5ccccc5c4C[C@@]4(O)[C@@H](C2)N(CC2CC2)CC[C@]314` [NALTRINDOLE], the “Percent inhibition of contraction at 1 uM” value (“Percent inhibition” for short) (Cavia porcellus [10]) is reported as 18%, the Ke [6] is reported as 43 nM and the “Percent inhibition” value (Mus musculus) is reported as 16%.
Compound `Cc1nc(-c2ccccc2)c2c(n1)C1Oc3c(O)ccc4c3[C@@]13CCN(CC1CC1)[C@H](C4)[C@]3(O)C2` (some centres undefined) has a Ki (Mu-type opioid receptor) of 254 nM, a Ki [4] of 325 nM and a Ki [5] of 565 nM. For the same compound, the Selectivity ratio (Cavia porcellus [8]) was 1.7 and the Selectivity ratio [9] was 0.8.
Compound `Oc1ccc2c3c1O[C@H]1c4ncc(-c5ccccc5)cc4C[C@@]4(O)[C@@H](C2)N(CC2CC2)CC[C@]314` has an IC50 ratio [1] of 24.6, a Selectivity ratio (Cavia porcellus [2]) of 12 and a Ki (Mu-type opioid receptor) of 13.5 nM. It also gave an IC50 ratio [3] of 249, a Ki [4] of 0.87 nM and a Ki [5] of 17.6 nM. The “Percent inhibition” value (Mus musculus) was 4.7%, the Ki [11] was 3.4 nM and the Selectivity ratio (Cavia porcellus [8]) was 20. It also gave a Selectivity ratio [9] of 16.
With `Oc1ccc2c3c1O[C@H]1c4ncc(-c5ccc(Cl)cc5)cc4C[C@@]4(O)[C@@H](C2)N(CC2CC2)CC[C@]314` the IC50 (Cavia porcellus [10]; Cavia porcellus, Ileum) was 163 nM and the “Percent inhibition” value (Mus musculus) was 21%.
For `Oc1ccc2c3c1O[C@H]1c4nc5ccccc5c(-c5ccccc5)c4C[C@@]4(O)[C@@H](C2)N(CC2CC2)CC[C@]314`, the Ki (Mu-type opioid receptor) was 308 nM, the Ki [4] was 73 nM and the Ki [5] was 272 nM. The Selectivity ratio (Cavia porcellus [8]) was 3.7 and the Selectivity ratio [9] was 4.2.
In the case of `Oc1ccc2c3c1OC1c4nccc(-c5ccccc5)c4C[C@@]4(O)[C@@H](C2)N(CC2CC2)CC[C@]314` (some centres undefined), the IC50 ratio [1] is reported as 6.21, the Selectivity ratio (Cavia porcellus [2]) is reported as 3.7 and the Ki (Mu-type opioid receptor) is reported as 191 nM. The “Percent inhibition” value (Cavia porcellus [10]) was 14.8%, the IC50 ratio [3] was 20.5 and the Ki [4] was 73 nM. It also gave a Ki [5] of 264 nM, a Ke [6] of 190 nM and a Ke [7] of 51 nM. For the same compound, the “Percent inhibition” value (Mus musculus) was 31%, the Selectivity ratio (Cavia porcellus [8]) was 3.6 and the Selectivity ratio [9] was 2.6.
With `Oc1ccc2c3c1O[C@H]1c4nc(-c5ccccc5)ccc4C[C@@]4(O)[C@@H](C2)N(CC2CC2)CC[C@]314` the IC50 ratio [1] was 12.4, the Selectivity ratio (Cavia porcellus [2]) was 3.5 and the Ki (Mu-type opioid receptor) was 11 nM. It also gave an IC50 ratio [3] of 41.1, a Ki [4] of 1.76 nM and a Ki [5] of 18.4 nM. For the same compound, the Ke [6] was 88 nM, the Ke [7] was 25 nM and the Selectivity ratio (Cavia porcellus [8]) was 10. For the same compound, the Selectivity ratio [9] was 6.3.
`Oc1ccc2c3c1O[C@H]1c4nc(-c5ccccc5)nc(-c5ccccc5)c4C[C@@]4(O)[C@@H](C2)N(CC2CC2)CC[C@]314` gave an IC50 ratio [1] of 2.8, a Selectivity ratio (Cavia porcellus [2]) of 3.7 and a Ki (Mu-type opioid receptor) of 1170 nM. For the same compound, the IC50 ratio [3] was 7.63, the Ki [4] was 344 nM and the Ki [5] was 2540 nM. It also gave a Ke [6] of 560 nM, a Ke [7] of 150 nM and a Selectivity ratio (Cavia porcellus [8]) of 7.4. The Selectivity ratio [9] was 3.4.
`Oc1ccc2c3c1O[C@H]1c4nc(-c5ccccc5)ncc4C[C@@]4(O)[C@@H](C2)N(CC2CC2)CC[C@]314` was tested, and the IC50 ratio [1] was 34.1, the Selectivity ratio (Cavia porcellus [2]) was 0.4 and the Ki (Mu-type opioid receptor) was 22 nM. For the same compound, the IC50 (Cavia porcellus [10]; Cavia porcellus, Ileum) was 4 nM, the IC50 ratio [3] was 14.3 and the Ki [4] was 16 nM. For the same compound, the Ki [5] was 11 nM, the Ke [6] was 30 nM and the Ke [7] was 75 nM. It also gave a Selectivity ratio (Cavia porcellus [8]) of 0.7 and a Selectivity ratio [9] of 1.4.
`Oc1ccc2c3c1O[C@H]1c4ncccc4C[C@@]4(O)[C@@H](C2)N(CC2CC2)CC[C@]314` was tested, and the IC50 ratio [1] was 7.08, the Ke [12] was 37 nM and the Selectivity ratio (Cavia porcellus [2]) was 4.4. It also gave a Ki (Mu-type opioid receptor) of 1.5 nM, an inhibition at 1 µM (Cavia porcellus [10]) of 0% and a Ki [4] of 0.78 nM. The Ki [5] was 8.8 nM, the inhibition at 1 µM (Mus musculus) was 0% and the Selectivity ratio (Cavia porcellus [8]) was 11. The Selectivity ratio [9] was 1.9.
Work on `Oc1ccc2c3c1O[C@H]1c4nc(Cc5ccccc5)nc(-c5ccccc5)c4C[C@@]4(O)[C@@H](C2)N(CC2CC2)CC[C@]314` yielded an IC50 ratio [1] of 23.8, a Selectivity ratio (Cavia porcellus [2]) of 0.17 and a Ki (Mu-type opioid receptor) of 233 nM. It also gave an IC50 (Cavia porcellus [10]) of 14%, an IC50 ratio [3] of 4.8 and a Ki [4] of 100 nM. It also gave a Ki [5] of 1270 nM, a Ke [6] of 44 nM and a Ke [7] of 260 nM. For the same compound, the IC50 (Mus musculus) was 11.7%, the Selectivity ratio (Cavia porcellus [8]) was 13 and the Selectivity ratio [9] was 2.3.
For `Oc1ccc2c3c1O[C@H]1c4nc(-c5ccccc5)cc(-c5ccccc5)c4C[C@@]4(O)[C@@H](C2)N(CC2CC2)CC[C@]314`, the Ki (Mu-type opioid receptor) was 652 nM, the IC50 ratio [3] was 21.2 and the Ki [4] was 86 nM. It also gave a Ki [5] of 2120 nM, a Ke [7] of 49 nM and a Selectivity ratio (Cavia porcellus [8]) of 25. It also gave a Selectivity ratio [9] of 7.6.
Compound `Oc1ccc2c3c1O[C@H]1c4ncnc(-c5ccccc5)c4C[C@@]4(O)[C@@H](C2)N(CC2CC2)CC[C@]314` has an IC50 ratio [1] of 5.9, a Selectivity ratio (Cavia porcellus [2]) of 0.7 and a Ki (Mu-type opioid receptor) of 348 nM. For the same compound, the “Percent inhibition” value (Cavia porcellus [10]) was 17%, the IC50 ratio [3] was 4.3 and the Ki [4] was 230 nM. The Ki [5] was 216 nM, the Ke [6] was 204 nM and the Ke [7] was 300 nM. For the same compound, the “Percent inhibition” value (Mus musculus) was 15.4%, the Selectivity ratio (Cavia porcellus [8]) was 0.9 and the Selectivity ratio [9] was 1.5.
